Reference: ChEMBL document CHEMBL3739417, “Synthesis and biological evaluation of novel 4,5-disubstituted 2H-1,2,3-triazoles as cis-constrained analogues of combretastatin A-4” (2015)

What was measured:
Type in all cases: functional
[1] = Growth inhibition of human HOP92 cells after 48 hrs by sulforhodamine B assay; settings: HOP-92, 48 h
Procedure, shortened: (§1)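 NCI-60 panel screen by SRB assay (Rubinstein method). Percentage growth taken from optical density of SRB colour, read before and 48 hrs after exposure to compound or vehicle control. All analogues first screened at 10^-5 M. Analogues giving 60% growth inhibition at that level in at least eight lines then went to a five-concentration dose-response study.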

[2] = Growth inhibition of human COLO205 cells after 48 hrs by sulforhodamine B assay; settings: COLO 205, 48 h; procedure, shortened: as §1
[3] = Growth inhibition of human DU145 cells after 48 hrs by sulforhodamine B assay; settings: DU-145, 48 h; procedure, shortened: as §1
[4] = Growth inhibition of human HCT15 cells after 48 hrs by sulforhodamine B assay; settings: HCT-15, 48 h; procedure, shortened: as §1
[5] = Growth inhibition of human RPMI8226 cells after 48 hrs by sulforhodamine B assay; settings: RPMI-8226, 48 h; procedure, shortened: as §1
[6] = Growth inhibition of human HCC2998 cells after 48 hrs by sulforhodamine B assay; settings: HCC 2998, 48 h; procedure, shortened: as §1
[7] = Growth inhibition of human SNB75 cells after 48 hrs by sulforhodamine B assay; settings: SNB-75, 48 h; procedure, shortened: as §1
[8] = Growth inhibition of human MOLT4 cells after 48 hrs by sulforhodamine B assay; settings: MOLT-4, 48 h; procedure, shortened: as §1
[9] = Growth inhibition of human SW620 cells after 48 hrs by sulforhodamine B assay; settings: SW-620, 48 h; procedure, shortened: as §1
MCF7 = assay: Growth inhibition of human MCF7 cells after 48 hrs by sulforhodamine B assay; settings: MCF7, 48 h; procedure, shortened: as §1
[10] = Growth inhibition of human UO31 cells after 48 hrs by sulforhodamine B assay; settings: UO-31, 48 h; procedure, shortened: as §1
MDA-MB-231 = assay: Growth inhibition of human MDA-MB-231 cells after 48 hrs by sulforhodamine B assay; settings: MDA-MB-231, 48 h; procedure, shortened: as §1
SR = assay: Growth inhibition of human SR cells after 48 hrs by sulforhodamine B assay; procedure, shortened: as §1
U-251 = assay: Growth inhibition of human U251 cells after 48 hrs by sulforhodamine B assay; settings: U-251, 48 h; procedure, shortened: as §1
NCI-H460 = assay: Growth inhibition of human NCI-H460 cells after 48 hrs by sulforhodamine B assay; settings: NCI-H460, 48 h; procedure, shortened: as §1
[11] = Growth inhibition of human HL-60(TB) cells after 48 hrs by sulforhodamine B assay; settings: HL-60, 48 h; procedure, shortened: as §1
CCRF-CEM = assay: Growth inhibition of human CCRF-CEM cells after 48 hrs by sulforhodamine B assay; procedure, shortened: as §1
[12] = Growth inhibition of human PC3 cells after 48 hrs by sulforhodamine B assay; settings: PC-3, 48 h; procedure, shortened: as §1
[13] = Growth inhibition of human SF268 cells after 48 hrs by sulforhodamine B assay; settings: SF-268, 48 h; procedure, shortened: as §1
[14] = Growth inhibition of human SKOV3 cells after 48 hrs by sulforhodamine B assay; settings: SK-OV-3, 48 h; procedure, shortened: as §1
[15] = Growth inhibition of human OVCAR3 cells after 48 hrs by sulforhodamine B assay; settings: OVCAR-3, 48 h
Procedure, shortened: (§2)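 NCI-60 sulforhodamine B screen. Compounds were first tested at a single dose of 10⁻⁵ M; hits, defined as ≥60% growth inhibition in at least eight lines, went on to a five-concentration dose–response. SRB optical density was read before and 48 h after exposure to compound or vehicle. Percentage growth was calculated from OD.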

[16] = Growth inhibition of human LOXIMVI cells after 48 hrs by sulforhodamine B assay; settings: LOX IMVI; procedure, shortened: as §1
[17] = Growth inhibition of human SF295 cells after 48 hrs by sulforhodamine B assay; settings: SF-295, 48 h; procedure, shortened: as §1
MDA-MB-468 = assay: Growth inhibition of human MDA-MB-468 cells after 48 hrs by sulforhodamine B assay; settings: MDA-MB-468, 48 h; procedure, shortened: as §1
KM12 = assay: Growth inhibition of human KM12 cells after 48 hrs by sulforhodamine B assay; settings: KM12, 48 h; procedure, shortened: as §1
A498 = assay: Growth inhibition of human A498 cells after 48 hrs by sulforhodamine B assay; settings: A498, 48 h; procedure, shortened: as §2
HT-29 = assay: Growth inhibition of human HT-29 cells after 48 hrs by sulforhodamine B assay; settings: HT-29, 48 h; procedure, shortened: as §1
[18] = Growth inhibition of human HCT116 cells after 48 hrs by sulforhodamine B assay; settings: HCT-116, 48 h; procedure, shortened: as §1
SK-MEL-2 = assay: Growth inhibition of human SK-MEL-2 cells after 48 hrs by sulforhodamine B assay; settings: SK-MEL-2, 48 h; procedure, shortened: as §1
A549 = assay: Growth inhibition of human A549/ATCC cells after 48 hrs by sulforhodamine B assay; settings: A549, 48 h; procedure, shortened: as §1
[19] = Growth inhibition of human IGROV1 cells after 48 hrs by sulforhodamine B assay; settings: IGROV-1, 48 h; procedure, shortened: as §1
NCI-H23 = assay: Growth inhibition of human NCI-H23 cells after 48 hrs by sulforhodamine B assay; settings: NCI-H23, 48 h; procedure, shortened: as §1
[20] = Growth inhibition of human NCI-ADR-RES cells after 48 hrs by sulforhodamine B assay; procedure, shortened: as §1
CAKI-1 = assay: Growth inhibition of human CAKI-1 cells after 48 hrs by sulforhodamine B assay; settings: CAKI-1, 48 h; procedure, shortened: as §1
ACHN = assay: Growth inhibition of human ACHN cells after 48 hrs by sulforhodamine B assay; procedure, shortened: as §1
786-0 = assay: Growth inhibition of human 786-0 cells after 48 hrs by sulforhodamine B assay; settings: 786-0, 48 h; procedure, shortened: as §1
MDA-MB-435 = assay: Growth inhibition of human MDA-MB-435 cells after 48 hrs by sulforhodamine B assay; settings: MDA-MB-435, 48 h; procedure, shortened: as §2
[21] = read-out: LD50 (the source's name)

## COc1cc(-c2n[nH]nc2-c2ccc3c(c2)OCO3)cc(OC)c1OC
[1]
  GI50: 120 nM
[1]; [21]
  CC50: > 100000 nM
[2]
  GI50: 310 nM
[2]; [21]
  CC50: > 100000 nM
[3]
  GI50: 350 nM
[3]; [21]
  CC50: > 100000 nM
[4]
  GI50: 130 nM
[4]; [21]
  CC50: > 100000 nM
[5]
  GI50: 330 nM
[5]; [21]
  CC50: > 100000 nM
[6]
  GI50: > 100000 nM
[6]; [21]
  CC50: > 100000 nM
[7]
  GI50: 80 nM
[7]; [21]
  CC50: > 100000 nM
[8]
  GI50: 570 nM
[8]; [21]
  CC50: > 100000 nM
[9]
  GI50: 110 nM
  LD50 (concentration killing 50% of cells): > 100 µM
MCF7
  GI50: 80 nM
MCF7; [21]
  CC50: > 100000 nM
[10]
  GI50: 660 nM
[10]; read-out: LD50
  LC50 (concentration killing 50% of cells): > 100000 nM
MDA-MB-231
  GI50: 530 nM
MDA-MB-231; [21]
  CC50: > 100000 nM
SR
  GI50: 40 nM
SR; read-out: LD50
  LC50 (concentration giving 50% net cell kill): > 100000 nM
U-251
  GI50: 300 nM
U-251; [21]
  CC50: > 100000 nM
NCI-H460
  GI50: 340 nM
NCI-H460; [21]
  CC50: > 100000 nM
[11]
  GI50: 200 nM
[11]; [21]
  CC50: > 100000 nM
CCRF-CEM
  GI50: 280 nM
CCRF-CEM; read-out: LD50
  LC50 (concentration killing 50% of cells): > 100000 nM
[12]
  GI50: 260 nM
[12]; [21]
  CC50: > 100000 nM
[13]
  GI50: > 100000 nM
[13]; [21]
  CC50: > 100000 nM
[14]
  GI50: 490 nM
[14]; read-out: LD50
  LC50 (concentration killing 50% of cells): > 100000 nM
[15]
  GI50: 430 nM
[15]; read-out: LD50
  LC50 (concentration giving 50% net cell kill): > 100000 nM
[16]
  GI50: 550 nM
[16]; [21]
  CC50: > 100000 nM
[17]
  GI50: 100 nM
[17]; [21]
  CC50: > 100000 nM
MDA-MB-468
  GI50: 230 nM
MDA-MB-468; [21]
  CC50: > 100000 nM
KM12
  GI50: 70 nM
KM12; read-out: LD50
  LC50 (concentration killing 50% of cells): > 100000 nM
A498
  GI50: 340 nM
A498; read-out: LD50
  LC50 (50% net cell kill): > 100000 nM
HT-29
  GI50: 390 nM
HT-29; read-out: LD50
  LC50 (concentration killing 50% of cells): > 100000 nM
[18]
  GI50: 180 nM
[18]; [21]
  CC50: > 100000 nM
SK-MEL-2
  GI50: 20 nM
SK-MEL-2; [21]
  CC50: > 100000 nM
A549
  GI50: 290 nM
A549; [21]
  CC50: > 100000 nM
[19]
  GI50: > 100000 nM
[19]; [21]
  CC50: > 100000 nM
NCI-H23
  GI50: 770 nM
NCI-H23; read-out: LD50
  LC50 (concentration giving 50% cell kill): > 100000 nM
[20]
  GI50: 80 nM
[20]; [21]
  CC50: > 100000 nM
CAKI-1
  GI50: 320 nM
CAKI-1; [21]
  CC50: > 100000 nM
ACHN
  GI50: 710 nM
ACHN; [21]
  CC50: > 100000 nM
786-0
  GI50: 620 nM
786-0; read-out: LD50
  LC50 (concentration killing 50% of cells): > 100000 nM
MDA-MB-435
  GI50: 90 nM
MDA-MB-435; read-out: LD50
  LC50 (concentration killing 50% of cells): > 100000 nM
